Tests used:
HepG2 = assay: Cytotoxicity against human HepG2 cells by MTT assay; type: functional, cell-based
Procedure, shortened: (§1)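 Human cancer cell lines were obtained from ATCC. Viability was read colorimetrically by MTT reduction, with doxorubicin as the positive control. IC50 values were derived in µM.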

A549 = assay: Cytotoxicity against human A549 cells by MTT assay; type: functional, cell-based; procedure, shortened: as §1
MDA-MB-231 = assay: Cytotoxicity against human MDA-MB-231 cells by MTT assay; type: functional, cell-based; procedure, shortened: as §1
MCF7 = assay: Cytotoxicity against human MCF7 cells by MTT assay; type: functional, cell-based; procedure, shortened: as §1
[1] = Cytotoxicity against human Hep3B cells by MTT assay; type: functional, cell-based, Hep 3B2; procedure, shortened: as §1

| Structure (SMILES) | IC50 (HepG2) | IC50 (A549) | IC50 (MDA-MB-231) | IC50 (MCF7) | IC50 [1] |
| --- | --- | --- | --- | --- | --- |
| CC(=O)CCCC(C)(C)C(=O)CCC(C)=O | > 50 µM | > 50 µM | > 50 µM | > 50 µM | > 50 µM |
| COC(=O)[C@@H](C)[C@@H]1CC[C@](C)(CCC(=O)C(C)(C)CCCC(C)=O)OO1 [DIACARPEROXIDE B] | 11.9 µM | 11.9 µM | 11.9 µM | 11.9 µM | 11.9 µM |
| COc1cccc2c1C(=O)c1c(O)c3c(c(O)c1C2=O)C[C@@](O)(C(=O)CO)C[C@@H]3O[C@H]1C[C@H](N)[C@H](O)[C@H](C)O1 [DOXORUBICIN] | 0.19 µM | – | 0.24 µM | – | 0.14 µM |
| C=C1CCCC(C)(C)C1CC[C@@]1(C)CC[C@H]([C@@H](C)C(=O)O)OO1 (stereo partly drawn) [NAPAPUIN B] | 0.9 µM | 0.6 µM | 0.3 µM | 5.9 µM | 41.3 µM |
| C=C1CCCC(C)(C)C1CC[C@@](C)(O)CC[C@@H](O)[C@@H](C)C(=O)OC (stereo partly drawn) [NEGOMBATODIOL] | > 50 µM | > 50 µM | > 50 µM | > 50 µM | > 50 µM |
| C=C1CCCC(C)(C)C1CC[C@]1(C)CCC(=O)O1 (stereo partly drawn) [NEGOMBATOLACTONE] | > 50 µM | > 50 µM | > 50 µM | > 50 µM | > 50 µM |
| C/C(=C\CC[C@]1(C)CC[C@H]([C@@H](C)C(=O)O)OO1)CCC12OC1(C)CCCC2(C)C (stereo partly drawn) [NEGOMBATOPEROXIDE A] | > 50 µM | > 50 µM | > 50 µM | > 50 µM | > 50 µM |
| CC(=O)/C=C/C[C@]1(C)CC[C@H]([C@@H](C)C(=O)O)OO1 [NEGOMBATOPEROXIDE B] | > 50 µM | > 50 µM | > 50 µM | > 50 µM | > 50 µM |
| C[C@@H](C(=O)O)[C@H]1CC[C@@](C)(C/C=C/C2(C)CCC(=O)O2)OO1 (stereo partly drawn) [NEGOMBATOPEROXIDE C/D] | > 50 µM | > 50 µM | > 50 µM | > 50 µM | > 50 µM |
| C=C1CCCC(C)(C)C1CC[C@]1(C)CC[C@H]([C@@H](C)C(=O)OC)OO1 (stereo partly drawn) [NUAPAPUIN B] | 2.9 µM | 5.38 µM | 3.5 µM | 38.5 µM | 23.7 µM |

— ChEMBL document CHEMBL1221371, “Norterpenoids and related peroxides from the formosan marine sponge Negombata corticata” (J Nat Prod, 2010)
